Source: PubChem BioAssay
OXTR ag: human OXTR agonists, primary screen, fluorescence, CHO-OTR cells, Fluo-8 calcium. Oxytocin receptor (Homo sapiens), P30559. Fluo-8 calcium fluorescence; normalized: DMSO 0%, oxytocin 100%. activation, % at 3 µM. 320,000 compounds, 0.32% hits;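 active = activation above the mean of all tested compounds plus 3 SD, cutoff set per screening run, cut at about 20% in these data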;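 also: peak over basal fluorescence ratio from a 100 s FLIPR kinetic read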
Target sequence (P30559 whole entry, looked up): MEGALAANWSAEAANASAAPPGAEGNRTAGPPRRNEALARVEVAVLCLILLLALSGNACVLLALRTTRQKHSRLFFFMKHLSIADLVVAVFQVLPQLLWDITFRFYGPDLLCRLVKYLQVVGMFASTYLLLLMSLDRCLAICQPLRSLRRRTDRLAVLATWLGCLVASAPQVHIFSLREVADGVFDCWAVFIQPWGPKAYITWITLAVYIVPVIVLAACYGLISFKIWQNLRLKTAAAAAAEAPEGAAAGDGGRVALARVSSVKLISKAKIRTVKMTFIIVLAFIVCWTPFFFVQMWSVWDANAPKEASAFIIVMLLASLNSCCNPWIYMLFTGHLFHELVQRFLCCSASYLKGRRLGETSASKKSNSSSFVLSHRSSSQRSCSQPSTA
V1R ag counter: agonists of human V1a receptor, primary screen, counter-screen for OXTR agonist project, fluorescence, CHO-V1R cells | Vasopressin V1a receptor (Homo sapiens), P37288 | Fluo-8 calcium fluorescence, agonist mode; 0% DMSO, 100% 3 nM vasopressin | activation, % at 3 µM | 320,000 compounds, 0.25% hits | AID 2797, 2010;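 active = activation above the mean activation of all tested compounds plus 3 SD, per screening run, cut at about 20% in these data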;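 also: signal is peak over basal fluorescence ratio across a 100 second FLIPR read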
TAAR1 antag: human TAAR1 antagonists, primary screen, Fluo-8 calcium fluorescence, CHO RD-HGA16 cells | Trace amine-associated receptor 1 (Homo sapiens), Q96RJ0 | antagonist | inhibition, % at 3 µM | 360,000 compounds, 1.5% hits | AID 624466, 2012;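 active = inhibition above a per-plate cutoff, the mean inhibition of test compounds on that plate plus 3 SD, cut at about 49% in these data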
Target sequence (Q96RJ0 whole entry, looked up): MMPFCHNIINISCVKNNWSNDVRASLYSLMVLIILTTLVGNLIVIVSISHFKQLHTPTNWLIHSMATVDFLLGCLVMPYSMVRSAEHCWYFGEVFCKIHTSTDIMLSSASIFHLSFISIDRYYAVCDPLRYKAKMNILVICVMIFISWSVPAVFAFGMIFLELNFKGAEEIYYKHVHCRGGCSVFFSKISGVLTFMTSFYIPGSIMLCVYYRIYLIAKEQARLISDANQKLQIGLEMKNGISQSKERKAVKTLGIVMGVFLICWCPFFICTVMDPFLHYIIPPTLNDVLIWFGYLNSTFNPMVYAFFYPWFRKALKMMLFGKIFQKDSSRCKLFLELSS
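Test system: hTAAR1-expressing CHO RD-HGA16 cells, Gα16-coupled; Probe or stimulus: EC80 β-phenethylamine stimulus; Compound dosing: single nominal final test compound concentration of 3 µM; Timing: 140 s kinetic read after compound, 140 s after agonist; Signal: Fluo-8 calcium-sensitive fluorescence; Measure: % inhibition of agonist calcium response; Controls: DMSO and EC80 PEA controls.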
TAAR1 agonist: human TAAR1 agonists, primary screen, Fluo-8 calcium fluorescence, CHO RD-HGA16 cells. vehicle wells 0%, saturating PEA agonist 100%. activation, % at 3 µM. 360,000 compounds, 0.99% hits. AID 624467, 2012;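 active = activation above the mean activation of all test compounds in the run plus 3 SD, cut at about 38% in these data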
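test system = CHO RD-HGA16 cells carrying human TAAR1 plus Gα16 | schedule = 17-24 h seeding, 75 min 37 °C dye, 30 min RT | compound dosing = 3 µM single concentration | control set = DMSO and PEA EC100 | replicates = n 1 | signal = Fluo-8 fluorescence, 5 s baseline then 140 s kinetic read | measure = percent activation vs PEA EC100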
OXTR potentiate: human OXTR potentiators, primary screen, fluorescence, CHO-OTR cells, Fluo-8 calcium; Oxytocin receptor (Homo sapiens), P30559; Fluo-8 calcium fluorescence, potentiator mode; 0% = oxytocin EC15, 100% = EC100; activation, % at 3 µM; 320,000 compounds, 0.061% hits; AID 2445, 2010;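 active = activation above that plate's cutoff, the mean activation of tested compounds plus 3 SD, cut at about 6.6% in these data, passing the limit was not always enough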
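Replication – single well per compound, singlicate · Assay system – CHO cell line stably expressing human OTR · Timing – 6 min pre-incubation, 100 s read · Measure – normalized max/min fluorescence ratio, % activation · Doses – 3.0 µM, one dose · Detection – Fluo-8 calcium dye fluorescence · Probe or stimulus – oxytocin near EC15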
TAAR1 ag conf: human TAAR1 agonists, retest of hits, confirmation, Fluo-8 calcium fluorescence, CHO RD-HGA16 cells; activation, % at 3 µM; shares compounds with TAAR1 agonist; scaled: DMSO 0%, maximal phenethylamine 100%; AID 651783, 2012; 2,400 compounds, 82% hits;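 active = activation above a cutoff set at the run's mean compound activation plus 3 SD, cut at about 39% in these data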
Ga16 ag counter: nonselective calcium mobilization agonists, CHO-Ga16 cells, counter-screen for hTAAR1 agonist project, cell-based, fluorescence, CHO-Ga16 parental line; shares compounds with TAAR1 agonist; Fluo-8 calcium fluorescence; normalized to maximal ATP response, DMSO zero; activation, % at 3 µM; 2,400 compounds, 50% hits; AID 651787, 2012;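 active = activation above the run cutoff, the mean activation over all tested wells plus 3 SD, cut at about 12% in these data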
TAAR1 desens: TAAR1 desensitization by agonist hits, confirmation, counter-screen for TAAR1 agonist project, cell-based, fluorescence, tachyphylaxis | shares compounds with TAAR1 agonist | CHO RD-HGA16 hTAAR1, Fluo-8 calcium, beta-PEA response inhibition | inhibition, % at 3 µM | 2,400 compounds, 46% hits | AID 651951, 2012;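 active = inhibition above the run cutoff, the mean inhibition of all test compounds plus 3 SD, cut at about 49% in these data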;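 also: beta-PEA stimulus applied at its EC80; loss of beta-PEA calcium signal after compound pretreatment read as receptor desensitization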
Ga16 antag count: inhibition of ATP-evoked calcium response in CHO-Ga16 cells, counter-screen for TAAR1 agonist project, cell-based, fluorescence | shares compounds with TAAR1 agonist | CHO-Ga16 ATP-induced calcium, Fluo-8 fluorescence | inhibition, % at 3 µM | 2,400 compounds, 39% hits | AID 651952, 2012;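 active = inhibition above the plate's mean compound inhibition plus 3 SD, computed per plate, cut at about 22% in these data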
A number is an active result; . = inactive; / = no result shown. Rows were chosen to be rich in hits. Some 2.3% of all compounds tested hit in one or more screens of this group.

SMILES	OXTR ag	V1R ag counter	TAAR1 antag	TAAR1 agonist	OXTR potentiate	TAAR1 ag conf	Ga16 ag counter	TAAR1 desens	Ga16 antag count
CCCCN1C(=O)C(CC(=O)NCc2cccc3ccccc23)CC(C(=O)N(C(C)C)C(C)C)=C1C (centres undefined)	/	/	.	.	/	/	/	/	/
COc1ccc(N2CCN(c3nc(Nc4ccc(C)c(F)c4)nc(N4CCCC4)n3)CC2)cc1	.	.	.	.	.	/	/	/	/
Cc1cc(C)c(NC(=O)CNC(=O)COC(=O)CNC(=O)c2ccc(Cl)cc2Cl)c(C)c1	.	.	.	.	.	/	/	/	/
COc1ccc(NC(=O)N(C)C[C@H]2OCCCC[C@H](C)Oc3ccc(NC(=O)Nc4cccc5ccccc45)cc3C(=O)N([C@@H](C)CO)C[C@H]2C)cc1	/	/	.	.	/	/	/	/	/
O=C(C[C@@H]1CC[C@H](NC(=O)Cc2ccccn2)[C@@H](CO)O1)NCCc1ccccc1	/	/	.	47	/	63	.	.	.
C[C@H](CO)N1C[C@H](C)[C@H](CN(C)Cc2ccc(F)cc2)Oc2ncc(Br)cc2C1=O	/	/	.	.	/	/	/	/	/
CCOC(=O)c1c(S(=O)(=O)NCCc2cccs2)c(C)n(C)c1C	.	.	.	55	.	.	.	.	.
Cc1c(C(=O)N2CCN(c3ccccc3F)CC2)oc2c1C(=O)CC(C)(C)C2	.	.	.	.	.	/	/	/	/
CS(=O)(=O)Oc1ccc2c(c1)O/C(=C\c1cccnc1)C2=O	.	.	.	.	.	/	/	/	/
Cn1c(N/N=C\c2cccc(O)c2)cc(=O)n(C)c1=O	.	.	.	52	.	77	.	.	.
Cc1ccc(S(=O)(=O)C2(C(=O)NCCc3ccccc3)CC2)cc1	.	.	.	50	.	82	.	.	.
CCC1(c2ccc(F)cc2)NC(=O)N(CC(=O)Nc2ccccc2Cl)C1=O (centres undefined)	23	22	.	80	.	72	36	.	.
Cn1c(=O)c2c(=O)cc(N)[nH]c2n(C)c1=O	.	.	.	.	.	/	/	/	/
CC(=O)Nc1ccc2c(COC(=O)CC3Sc4ccccc4NC3=O)cc(=O)oc2c1 (centres undefined)	.	.	.	.	.	/	/	/	/
COC(=O)[C@H](Cc1c[nH]c2ccccc12)NC(=O)CCCc1c[nH]c2ccccc12	.	.	.	.	.	/	/	/	/
CCOC(=O)Nc1ccc(OC)cc1S(=O)(=O)N1CCCCC1	.	.	.	.	.	/	/	/	/
Cc1cccc(C(=O)NC(=S)NNC(=O)c2ccc(Cl)cc2)c1	98	112	104	171	.	159	121	107	93
COC(=O)C1=C(C)N(Cc2ccccc2)C(=S)NC1c1ccc(Cl)cc1 (centres undefined)	/	/	.	.	/	/	/	/	/
CC(=O)N1N=C(c2cccc([N+](=O)[O-])c2)OC1(C)c1cccs1 (centres undefined)	.	.	54	58	.	.	.	.	.
CCCOC(=O)C1NC(=O)N2C(C(=O)OCCC)C(C)(C)S[C@H]12 (some centres undefined)	.	.	.	.	.	/	/	/	/
CN1CCN(C2=Cc3cc(Cl)ccc3Sc3cc(F)ccc32)CC1	.	.	.	67	.	89	46	70	45
Cn1nc(C(=O)OCC(=O)c2ccc[nH]2)c2ccccc2c1=O	.	.	.	.	.	/	/	/	/
CN(CCC#N)c1ccc(/C=C(\C#N)c2ccccn2)cc1	.	.	.	86	.	.	.	.	.
CC(O)[C@H]1CNCCN1CCc1cccc(F)c1 (some centres undefined)	.	.	.	74	.	67	.	.	.
O=C(O)C1CCCCC1C(=O)NCCc1ccccc1 (centres undefined)	.	.	86	98	.	106	.	92	.
SMILES	OXTR ag	V1R ag counter	TAAR1 antag	TAAR1 agonist	OXTR potentiate	TAAR1 ag conf	Ga16 ag counter	TAAR1 desens	Ga16 antag count
C=CCn1c(=O)[nH]c2nc3cc(N=CN(C)C)c(C)cc3nc2c1=O	.	.	.	90	.	.	45	.	23
Cc1cc(C(=O)CN2C(=O)NC(CC(C)C)C2=O)c(C)n1C1CC1 (centres undefined)	.	.	.	.	.	/	/	/	/
COc1ccc(CCC(C)NCCc2ccc(Cl)cc2Cl)cc1 (centres undefined)	.	.	.	48	.	48	22	.	24
CCOC(=O)c1cn(C2CC2)c2c(F)c(F)c(F)cc2c1=O	.	.	.	49	.	.	.	.	.
Cc1cc(Nc2ccc(Cl)cc2)nc(N)n1	.	.	.	53	.	61	.	.	.
Cc1cccc(N2CCN(C(=O)c3ccccn3)CC2C)c1 (centres undefined)	.	.	.	.	.	/	/	/	/
Clc1ccc(OCCNCCc2ccccc2)cc1	.	.	.	81	.	92	.	75	.
Cc1ccc2c(c1)CCCN2C(=O)c1cccs1	.	.	.	.	.	/	/	/	/
COc1ccc(C=NCC2COc3ccccc3O2)cc1OC (centres undefined)	.	.	.	67	.	77	.	76	.
COc1ccc(NC(=O)C2CC(=O)OC2c2ccccc2)cc1 (centres undefined)	.	.	.	51	.	.	.	.	.
NC(=O)C1CCN(CC(=O)Nc2cc(S(=O)(=O)N3CCOCC3)ccc2N2CCCC2)CC1	.	.	.	.	.	/	/	/	/
O=C1NC[C@H](Cc2ccc(O)cc2)N(CCc2cccc(F)c2)C1=O	/	/	.	.	/	/	/	/	/
CCN1C(=O)[C@H]2[C@@H](c3ccc(-c4ccccc4)c(OC)c3)N[C@@](CC(C)C)(C(=O)OC)[C@H]2C1=O	.	.	.	.	.	/	/	/	/
COCCNc1ncnc2c1ncn2[C@H]1CN(CCc2ccccc2)C[C@@H](CO)O1	/	/	.	46	/	48	.	.	.
c1ccc(CCNCCCOc2cccc3ccccc23)cc1	.	.	.	57	.	95	26	87	34
